Assay [1] has as its system Embryonic stem cell. As to the kind of experiment: Induction of cardiomyogenic activity in human embryonic stem cells assessed as cardiomyocyte yield at 2 to 5 uM measured on day 15 by FACS analysis. Type of assay: functional, cell-based. The gist of the method:
(§1)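 Nkx2.5eGFP/w transgenic hESC line (eGFP driven by cardiac progenitor marker Nkx2.5). Compound present from Day 0, the day of embryoid body formation, to Day 8. On Day 15 EBs were dissociated to single cells for FACS. Nkx2.5 was read as GFP expression, and α-MHC by MF20 primary antibody with FITC-conjugated secondary.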
In general terms: Flow cytometry measures light scatter and fluorescence of single cells or particles in a stream.

Assay [2] has as its system Embryonic stem cell. Description: Induction of cardiomyogenic activity in human embryonic stem cells assessed as cell growth at 5 uM measured on day 15 by FACS analysis. It counts as functional, cell-based.
Assay [3] is described as follows: (§2) Induction of cardiomyogenic activity in human embryonic stem cells assessed as cardiomyocyte yield at 5 uM measured on day 15 by FACS analysis relative to control. Type of assay: functional, Embryonic stem cell. The gist of the method: as §1
Assay [4] deals with Embryonic stem cell. As to the kind of experiment: Induction of cardiomyogenic activity in human embryonic stem cells assessed as cardiomyocyte yield at 1 to 5 uM measured on day 15 by FACS analysis. Type of assay: functional, cell-based. An outline of the steps:
as §1

Assay [5] deals with Embryonic stem cell. The description is as §2. It counts as functional. An outline of the steps:
as §1

Assay [6] deals with Embryonic stem cell. As to the kind of experiment: Induction of cardiomyogenic activity in human embryonic stem cells assessed as cardiomyocyte yield at 5 to 15 uM measured on day 15 by FACS analysis. It counts as functional, cell-based. An outline of the steps:
as §1

Assay [7] is described as follows: Reduction of cardiomyogenic activity in human embryonic stem cells assessed as cardiomyocyte yield at 5 uM measured on day 15 by FACS analysis relative to control. It counts as functional, Embryonic stem cell. An outline of the steps: as §1
Assay [8] relates to Embryonic stem cell. As to the kind of experiment: Induction of cardiomyogenic activity in human embryonic stem cells assessed as cardiomyocyte yield at 5 to 100 uM measured on day 15 by FACS analysis. It counts as functional, cell-based. The gist of the method: as §1

Molecules are shown by their SMILES. Calls of active or inactive are those of the source. No cut-off for these calls is given here.

The results in this text go back to ChEMBL document CHEMBL2384985 (Bioorg Med Chem Lett, 2013).

On to `Cc1cccc(-c2nc(-c3ccc(O)cc3)[nH]c2-c2ccncc2)c1`, for which, in the assay with Embryonic stem cell [1], the result was inactive.
On to `C[S+]([O-])c1ccc(-c2nc(-c3ccc(F)cc3)c(-c3ccncc3)[nH]2)cc1` (stereo not given), for which, in the assay on Embryonic stem cell [2], the result was Active.
With `Cc1cccc(-c2nc(-c3ccc([S+](C)[O-])cc3)[nH]c2-c2ccncc2)c1` (stereo not given), the Ratio in assay [3] is 5. The result with Embryonic stem cell [2] was Active.
Turning to `Cc1cccc(-c2nc(-c3c(F)cccc3F)[nH]c2-c2ccncc2)c1`, in the assay with Embryonic stem cell [4], the outcome was inactive.
With `Cc1cccc(-c2nc(-c3ccc([S+](C)[O-])cc3)[nH]c2C2=CCOCC2)c1` (stereo not given), in the assay with Embryonic stem cell [5], the result was Active. Further, the outcome in the assay with Embryonic stem cell [6] was inactive.
As for `Cc1cccc(-c2nc(-c3ccccc3F)[nH]c2-c2ccncc2)c1`, the outcome with Embryonic stem cell [4] was inactive.
In the case of `C[S+]([O-])c1ccc(-c2nc(-c3ccc(F)cc3)c(C3=CCOCC3)[nH]2)cc1` (stereo not given), the Ratio in assay [7] was found to be 2. Moreover, the outcome in the assay with Embryonic stem cell [8] was inactive.
